Test results as given in ChEMBL document CHEMBL1158417, “Phosphonate analogues of cyclopropavir phosphates and their E-isomers. Synthesis and antiviral activity” (Bioorg Med Chem, 2009).
pEC50: −log10 of the molar value.

Tests used:
[1] = (§1) Cytotoxicity against human replicating KB cells; type: cell-based; details: KB cells
Summary of the method: (§2)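 Cytotoxicity measured in replicating KB cells, run alongside HSV-1 assays in BSC-1 cells.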

Human betaherpesvirus 5 [2] = experiment: Antiviral activity against Human cytomegalovirus Towne in HFF by plaque reduction assay; type: functional, organism-based; details: Human betaherpesvirus 5, Towne
Summary of the method: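 HCMV Towne or AD169 grown in human foreskin fibroblast (HFF) cultures; plaque reduction read-out for EC50; cytotoxicity judged visually in HFF cells not infected by virus.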

Murid betaherpesvirus 1 = experiment: Antiviral activity against Murine cytomegalovirus in MEF by plaque reduction assay; type: functional, organism-based
Summary of the method: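 Murine CMV titrated by plaque reduction in mouse embryonic fibroblasts (MEF); EC50 from plaque counts.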

Human betaherpesvirus 5 [3] = experiment: Antiviral activity against cyclopropavir-resistant Human cytomegalovirus 2696r expressing most of UL97 phosphotransferase sequence deleted mutant by plaque reduction assay; type: functional, organism-based; details: Human betaherpesvirus 5, 2696r
Summary of the method: (§3)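 Plaque reduction with HCMV Towne background strains: wild-type, 2696r (most of UL97 deleted) and E8 (two UL97 point mutations); four drug concentrations, each in duplicate; EC50 read from plaque counts.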

[4] = (§4) Cytotoxicity against MEF; type: cell-based; details: mouse, MEF cells
Human alphaherpesvirus 1 [5] = experiment: Antiviral activity against Herpes simplex virus type 1 in HFF assessed as inhibition of virus-induced cytopathic effect; type: functional, organism-based
Summary of the method: (§5)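 HSV-1 and HSV-2 tested in HFF cultures by inhibition of virus-induced cytopathic effect (CPE); cytotoxicity measured by neutral red uptake.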

Human alphaherpesvirus 2 = experiment: Antiviral activity against Herpes simplex virus type 2 in HFF assessed as inhibition of virus-induced cytopathic effect; type: functional, organism-based; summary of the method: as §5
Human alphaherpesvirus 1 [6] = experiment: Antiviral activity against Herpes simplex virus type 1 in african green monkey BSC1 cells by ELISA; type: functional, organism-based; details: Human alphaherpesvirus 1, BSC-1
Summary of the method: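 HSV-1 in BSC-1 cells, viral antigen measured by ELISA; cytotoxicity determined in replicating KB cells.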

Human betaherpesvirus 5 [7] = experiment: Antiviral activity against Human cytomegalovirus Towne expressing wild type UL97 phosphotransferase by plaque reduction assay; type: functional, organism-based; details: Human betaherpesvirus 5, Towne; summary of the method: as §3
Human alphaherpesvirus 3 [8] = experiment: Antiviral activity against Varicella zoster virus in HFF assessed as inhibition of virus-induced cytopathic effect; type: functional, organism-based
Summary of the method: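 VZV in HFF culture; antiviral activity read by cytopathic effect (CPE) inhibition assay.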

[9] = Cytotoxicity against human Akata cells; type: cell-based
Human betaherpesvirus 5 [10] = experiment: Antiviral activity against drug-resistant Human cytomegalovirus E8 isolate expressing UL97 phosphotransferase with two point mutation in UL97 gene by plaque reduction assay; type: functional, organism-based; details: Human betaherpesvirus 5, E8; summary of the method: as §3
[11] = (§6) Cytotoxicity against HFF by visual cytotoxicity assay; type: cell-based; details: human, HFF cells
Summary of the method: (§7)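 Uninfected HFF cultures scored by visual inspection for cytotoxicity in cells unaffected by virus.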

[12] = (§8) Cytotoxicity against HFF by neutral red uptake assay; type: cell-based; details: human, HFF cells
Summary of the method: (§9)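 HFF cultures; cytotoxicity determined by neutral red uptake.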

Human gammaherpesvirus 4 [13] = experiment: Antiviral activity against Epstein-Barr virus in human Akata cells by DNA hybridization assay; type: functional, organism-based; details: human gammaherpesvirus 4, Akata
Summary of the method: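 EBV replication measured by DNA hybridization assay in Akata cells.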

KB = experiment: as §1; type: cell-based; details: kb; summary of the method: as §2
MEF = experiment: as §4; type: cell-based; details: mouse, mef
Human betaherpesvirus 5 [14] = experiment: Antiviral activity against Human cytomegalovirus AD169 in HFF by cytopathic effect (CPE) inhibition assay; details: Human betaherpesvirus 5, AD169
Human alphaherpesvirus 1 [15] = experiment: Antiviral activity against Herpes simplex virus type 1 in african green monkey BSC1 cells by plaque reduction assay; type: functional, organism-based; details: Human alphaherpesvirus 1, BSC-1
Summary of the method: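 HSV-1 plaque reduction in BSC-1 cells; cytotoxicity determined in replicating KB cells.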

HFF [16] = experiment: as §6; type: cell-based; details: human, hff; summary of the method: as §7
HFF [17] = experiment: as §8; type: cell-based; details: human, hff; summary of the method: as §9
Human betaherpesvirus 5 [18] = experiment: Antiviral activity against Human cytomegalovirus AD169 in HFF by cytopathic effect assay; type: functional, organism-based; details: Human betaherpesvirus 5, AD169
Summary of the method: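 HCMV strain AD169 grown in human foreskin fibroblast (HFF) cultures; antiviral effect read as inhibition of virus-induced cytopathic effect (CPE).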

[19] = Cytotoxicity against human Daudi cells; type: cell-based
[20] = Cytotoxicity against human CEM cells; type: cell-based; details: CCRF-CEM cells
Human gammaherpesvirus 4 [21] = experiment: Antiviral activity against Epstein-Barr virus in human H1 cells by DNA hybridization assay; type: functional, organism-based; details: human gammaherpesvirus 4, H1
Human alphaherpesvirus 3 [22] = experiment: Antiviral activity against Varicella zoster virus in HFF by plaque reduction assay; type: functional, organism-based
Summary of the method: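 VZV in HFF culture; antiviral activity measured by plaque reduction assay.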

| Compound | pEC50 (Human betaherpesvirus 5 [2]) | pEC50 (Murid betaherpesvirus 1) | pEC50 (Human betaherpesvirus 5 [3]) | pEC50 (Human alphaherpesvirus 1 [5]) | pEC50 (Human alphaherpesvirus 2) | pEC50 (Human betaherpesvirus 5 [7]) | pEC50 (Human alphaherpesvirus 3 [8]) | pEC50 (Human betaherpesvirus 5 [10]) | CC50 [11] [µM] | pEC50 (Human gammaherpesvirus 4 [13]) | pEC50 (Human betaherpesvirus 5 [14]) | pEC50 (Human alphaherpesvirus 1 [15]) | CC50 (HFF [17]) [µM] | other results |
| --- | --- | --- | --- | --- | --- | --- | --- | --- | --- | --- | --- | --- | --- | --- |
| Nc1nc2c(ncn2/C=C2/CC2(CO)CO)c(=O)[nH]1 [FILOCICLOVIR] | 6.34 | 6.57 | 4.55 | < 3.42 | < 3.42 | 6.22 | < 3.42 | 5.10 | > 100 | – | – | – | – | CC50 [1]: > 100 µM; CC50 [4]: > 380 µM; pEC50 (Human alphaherpesvirus 1 [6]): < 4.00; CC50 ([9]; Akata cells): 46 µM; CC50 [12]: > 380 µM |
| Nc1nc2c(ncn2/C=C2/CC23CCP(=O)(O)OC3)c(=O)[nH]1 (centres undefined) | 5.62 | 6.40 | 5.52 | < 3.52 | < 3.52 | 5.40 | < 3.52 | 5.40 | – | < 4.00 | 4.94 | 4.40 | > 300 | CC50 (KB): > 100 µM; CC50 (MEF): > 100 µM; CC50 ([9]; akata): > 100 µM; CC50 (HFF [16]): > 100 µM |
| Nc1nc2c(ncn2/C=C2\CC2(CO)CCP(=O)(O)O)c(=O)[nH]1 (centres undefined) | < 4.00 | – | – | < 3.52 | < 3.52 | – | 3.72 | – | – | < 4.00 | – | 4.00 | > 300 | pEC50 (Human betaherpesvirus 5 [18]): < 3.52 |
| Nc1nc2c(ncn2/C=C2\CC23CCP(=O)(O)OC3)c(=O)[nH]1 (centres undefined) | < 4.00 | – | – | – | – | – | – | – | – | < 4.00 | < 3.52 | 4.00 | – | – |
| Nc1nc2c(ncn2/C=C2/CC2(CO)CCP(=O)(O)O)c(=O)[nH]1 (centres undefined) | 5.66 | 6.89 | 5.52 | 4.23 | 4.12 | 5.46 | – | 5.49 | > 100 | – | 5.57 | – | – | pEC50 (Human alphaherpesvirus 1 [6]): 4.82; CC50 ([9]; Akata cells): > 100 µM |
| Nc1nc(O)c2ncn(/C=C3/CC34COP(=O)(O)OC4)c2n1 (centres undefined) | – | 5.14 | – | < 3.52 | 3.62 | – | < 3.52 | – | > 100 | – | – | – | – | CC50 [1]: > 100 µM; CC50 [19]: 150 µM; CC50 [20]: > 100 µM; CC50 [4]: > 301 µM; pEC50 (Human gammaherpesvirus 4 [21]): < 4.70; CC50 [12]: > 301 µM |
| Nc1nc2c(ncn2COCCO)c(=O)[nH]1 [ACYCLOVIR] | – | – | – | 5.89 | 5.92 | – | – | – | – | – | – | 6.52 | > 300 | pEC50 (Human alphaherpesvirus 3 [22]): 5.36 |
